# Measured values: ChEMBL document CHEMBL5724801, “EUbOPEN Chemogenomics Library - Multiplex” (2024)
# “And” between values parts separate entries of the source, which are not always exact repeats. Identical values can stand only once.
# How the values were obtained:
# Fibroblast = assay: Multiplex assay against human fibroblast; type: toxicity, cell-based
# Summary of the method: (§1)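 Imaging took place on a CQ1 microscope at 37°C and 5% CO2 once compound had been added to live cells stained at seeding with Hoechst33342, BioTracker Green Microtubule Cytoskeleton Dye, MitoTracker Red and Annexin V Alexa Fluor 680. CellPathfinder machine-learning gating classed cells as Hoechst high-intensity objects or normal cells, classed normal cells as having healthy, pyknosed or fragmented nuclei, and classed pyknosed cells as mitotic or apoptotic. Tubulin, mitochondrial-mass and membrane-permeability phenotypes are per cents of the healthy-nucleus cells.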
# HEK-293T = assay: Multiplex assay against HEK293T; type: toxicity, cell-based; conditions: human; summary of the method: as §1
# [1] = 12 h, 1 µM, compound concentration 1 uM
# [2] = 12 h, 10 µM, compound concentration 10 uM
# [3] = 24 h, 1 µM, compound concentration 1 uM
# [4] = 24 h, 10 µM, compound concentration 10 uM
# [5] = 48 h, 1 µM, compound concentration 1 uM
# [6] = 48 h, 10 µM, compound concentration 10 uM
smiles,measurement,setting,value
Cc1cccc(NC(=O)CN2CCC(c3ccccn3)CC2)c1.Cl.Cl,Population Apoptotic (%),Fibroblast; [1],47% and 33%
same,Population Fragmented Nuclei (%),Fibroblast; [1],16% and 25%
same,Population Healthy Nuclei (%),Fibroblast; [1],70% and 55%
same,Population Hoechst High Intensity Objects (%),Fibroblast; [1],4% and 6%
same,Population Membrane Permeable-Phenotype (%),Fibroblast; [1],0% and 2%
same,Population Mitochondria Different-Phenotype (%),Fibroblast; [1],6% and 5%
same,Population Mitotic Cells (%),Fibroblast; [1],52% and 66%
same,Population Normal (%),Fibroblast; [1],95% and 93%
same,Population Pyknosed Nuclei (%),Fibroblast; [1],12% and 19%
same,Population Tubulin-Different-Phenotype (%),Fibroblast; [1],34% and 35%
same,Total Cell Count,Fibroblast; [1],140 and 232
same,Population Apoptotic (%),Fibroblast; [2],59% and 34%
same,Population Healthy Nuclei (%),Fibroblast; [2],78% and 30%
same,Population Hoechst High Intensity Objects (%),Fibroblast; [2],10% and 2%
same,Population Membrane Permeable-Phenotype (%),Fibroblast; [2],1% and 6%
same,Population Mitochondria Different-Phenotype (%),Fibroblast; [2],7% and 10%
same,Population Mitotic Cells (%),Fibroblast; [2],40% and 65%
same,Population Normal (%),Fibroblast; [2],89% and 98%
same,Population Pyknosed Nuclei (%),Fibroblast; [2],13% and 23%
same,Population Tubulin-Different-Phenotype (%),Fibroblast; [2],36% and 56%
same,Total Cell Count,Fibroblast; [2],229 and 100
same,Population Apoptotic (%),Fibroblast; [3],50% and 40%
same,Population Fragmented Nuclei (%),Fibroblast; [3],18% and 26%
same,Population Healthy Nuclei (%),Fibroblast; [3],70% and 53%
same,Population Hoechst High Intensity Objects (%),Fibroblast; [3],2% and 4%
same,Population Membrane Permeable-Phenotype (%),Fibroblast; [3],0% and 4%
same,Population Mitochondria Different-Phenotype (%),Fibroblast; [3],8% and 6%
same,Population Mitotic Cells (%),Fibroblast; [3],50% and 59%
same,Population Normal (%),Fibroblast; [3],97% and 95%
same,Population Pyknosed Nuclei (%),Fibroblast; [3],10% and 19%
same,Population Tubulin-Different-Phenotype (%),Fibroblast; [3],25% and 30%
same,Total Cell Count,Fibroblast; [3],134 and 239
same,Population Apoptotic (%),Fibroblast; [4],64% and 42%
same,Population Healthy Nuclei (%),Fibroblast; [4],81% and 34%
same,Population Hoechst High Intensity Objects (%),Fibroblast; [4],7% and 0%
same,Population Membrane Permeable-Phenotype (%),Fibroblast; [4],0% and 11%
same,Population Mitochondria Different-Phenotype (%),Fibroblast; [4],11%
same,Population Mitotic Cells (%),Fibroblast; [4],35% and 57%
same,Population Normal (%),Fibroblast; [4],92% and 100%
same,Population Tubulin-Different-Phenotype (%),Fibroblast; [4],38% and 50%
same,Total Cell Count,Fibroblast; [4],217 and 105
same,Population Apoptotic (%),Fibroblast; [5],80% and 60%
same,Population Fragmented Nuclei (%),Fibroblast; [5],25% and 31%
same,Population Healthy Nuclei (%),Fibroblast; [5],63% and 55%
same,Population Hoechst High Intensity Objects (%),Fibroblast; [5],3%
same,Population Membrane Permeable-Phenotype (%),Fibroblast; [5],1% and 4%
same,Population Mitochondria Different-Phenotype (%),Fibroblast; [5],3%
same,Population Mitotic Cells (%),Fibroblast; [5],20% and 39%
same,Population Normal (%),Fibroblast; [5],96%
same,Population Pyknosed Nuclei (%),Fibroblast; [5],11% and 12%
same,Population Tubulin-Different-Phenotype (%),Fibroblast; [5],28% and 35%
same,Total Cell Count,Fibroblast; [5],138 and 229
same,Population Apoptotic (%),Fibroblast; [6],76% and 28%
same,Population Healthy Nuclei (%),Fibroblast; [6],75% and 39%
same,Population Hoechst High Intensity Objects (%),Fibroblast; [6],7% and 1%
same,Population Membrane Permeable-Phenotype (%),Fibroblast; [6],2%
same,Population Normal (%),Fibroblast; [6],92% and 98%
same,Population Pyknosed Nuclei (%),Fibroblast; [6],7% and 6%
same,Population Tubulin-Different-Phenotype (%),Fibroblast; [6],44% and 61%
same,Total Cell Count,Fibroblast; [6],238 and 109
same,Population Apoptotic (%),HEK-293T; [1],34% and 46%
same,Population Fragmented Nuclei (%),HEK-293T; [1],7% and 5%
same,Population Healthy Nuclei (%),HEK-293T; [1],76% and 82%
same,Population Hoechst High Intensity Objects (%),HEK-293T; [1],5% and 3%
same,Population Membrane Permeable-Phenotype (%),HEK-293T; [1],0%
same,Population Mitochondria Different-Phenotype (%),HEK-293T; [1],54%
same,Population Mitotic Cells (%),HEK-293T; [1],65% and 53%
same,Population Normal (%),HEK-293T; [1],94% and 96%
same,Population Pyknosed Nuclei (%),HEK-293T; [1],15% and 11%
same,Population Tubulin-Different-Phenotype (%),HEK-293T; [1],33% and 22%
same,Total Cell Count,HEK-293T; [1],348 and 277
same,Population Apoptotic (%),HEK-293T; [2],61% and 43%
same,Population Fragmented Nuclei (%),HEK-293T; [2],6% and 10%
same,Population Healthy Nuclei (%),HEK-293T; [2],71% and 70%
same,Population Hoechst High Intensity Objects (%),HEK-293T; [2],9% and 14%
same,Population Membrane Permeable-Phenotype (%),HEK-293T; [2],0%
same,Population Mitochondria Different-Phenotype (%),HEK-293T; [2],63% and 79%
same,Population Mitotic Cells (%),HEK-293T; [2],38% and 56%
same,Population Normal (%),HEK-293T; [2],90% and 85%
same,Population Pyknosed Nuclei (%),HEK-293T; [2],21% and 18%
same,Population Tubulin-Different-Phenotype (%),HEK-293T; [2],50% and 35%
same,Total Cell Count,HEK-293T; [2],291 and 273
same,Population Apoptotic (%),HEK-293T; [3],32% and 45%
same,Population Fragmented Nuclei (%),HEK-293T; [3],8% and 10%
same,Population Healthy Nuclei (%),HEK-293T; [3],81% and 79%
same,Population Hoechst High Intensity Objects (%),HEK-293T; [3],3% and 4%
same,Population Membrane Permeable-Phenotype (%),HEK-293T; [3],0%
same,Population Mitochondria Different-Phenotype (%),HEK-293T; [3],30% and 44%
same,Population Mitotic Cells (%),HEK-293T; [3],67% and 54%
same,Population Normal (%),HEK-293T; [3],96% and 95%
same,Population Pyknosed Nuclei (%),HEK-293T; [3],9% and 10%
same,Population Tubulin-Different-Phenotype (%),HEK-293T; [3],22% and 18%
same,Total Cell Count,HEK-293T; [3],451 and 339
same,Population Apoptotic (%),HEK-293T; [4],59% and 50%
